Test results published in ChEMBL document CHEMBL5058577, “EUbOPEN Chemogenomics Library 2 (Multiplex)” (2022).

System: HEK-293T
Test: Multiplex assay against HEK293T
Type: toxicity, cell-based
Details: human
How it was run: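 Cells stained live at seeding with Hoechst33342, BioTracker Green Microtubule Cytoskeleton Dye, MitoTracker Red and Annexin V Alexa Fluor 680 were imaged on a CQ1 microscope at 37°C and 5% CO2 after compound addition. Their classification by CellPathfinder machine-learning gating ran from Hoechst high-intensity objects versus normal cells, to healthy, pyknosed or fragmented nuclei among normal cells, to mitotic or apoptotic among pyknosed cells. Tubulin, mitochondrial-mass and membrane-permeability phenotypes are per cents of healthy-nucleus cells.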

[1] = 12 h, 1 µM, compound concentration 1 uM, replicate 1
[2] = 12 h, 1 µM, compound concentration 1 uM, replicate 2
[3] = 12 h, 10 µM, compound concentration 10 uM, replicate 1
[4] = 12 h, 10 µM, compound concentration 10 uM, replicate 2
[5] = 24 h, 1 µM, compound concentration 1 uM, replicate 1
[6] = 24 h, 1 µM, compound concentration 1 uM, replicate 2
[7] = 24 h, 10 µM, compound concentration 10 uM, replicate 1
[8] = 24 h, 10 µM, compound concentration 10 uM, replicate 2
[9] = 48 h, 1 µM, compound concentration 1 uM, replicate 1
[10] = 48 h, 1 µM, compound concentration 1 uM, replicate 2
[11] = 48 h, 10 µM, compound concentration 10 uM, replicate 1
[12] = 48 h, 10 µM, compound concentration 10 uM, replicate 2

For `COc1cc(C(=O)N(CCCc2ccccc2)Cc2ccc(CC(=O)O)cc2)cc(OC)c1C`, the “Population Apoptotic (%)” value [1] was 45%, the “Population Fragmented Nuclei (%)” value [1] was 7% and the “Population Healthy Nuclei (%)” value [1] was 82%. For the same compound, the “Population Hoechst High Intensity Objects (%)” value [1] was 5%, the “Population Membrane Permeable-Phenotype (%)” value [1] was 0% and the “Population Mitochondria Different-Phenotype (%)” value [1] was 47%. The “Population Mitotic Cells (%)” value [1] was 55%, the “Population Normal (%)” value [1] was 94% and the “Population Pyknosed Nuclei (%)” value [1] was 10%. For the same compound, the “Population Tubulin-Different-Phenotype (%)” value [1] was 31%, the “Total Cell Count” value [1] was 395 and the “Population Apoptotic (%)” value [2] was 44%. The “Population Fragmented Nuclei (%)” value [2] was 6%, the “Population Healthy Nuclei (%)” value [2] was 84% and the “Population Hoechst High Intensity Objects (%)” value [2] was 4%. The “Population Mitochondria Different-Phenotype (%)” value [2] was 50%, the “Population Normal (%)” value [2] was 95% and the “Population Pyknosed Nuclei (%)” value [2] was 9%. For the same compound, the “Population Tubulin-Different-Phenotype (%)” value [2] was 19%, the “Total Cell Count” value [2] was 410 and the “Population Apoptotic (%)” value [3] was 30%. The “Population Fragmented Nuclei (%)” value [3] was 6%, the “Population Healthy Nuclei (%)” value [3] was 77% and the “Population Hoechst High Intensity Objects (%)” value [3] was 8%. The “Population Membrane Permeable-Phenotype (%)” value [3] was 1%, the “Population Mitochondria Different-Phenotype (%)” value [3] was 46% and the “Population Mitotic Cells (%)” value [3] was 70%. For the same compound, the “Population Normal (%)” value [3] was 91%, the “Population Pyknosed Nuclei (%)” value [3] was 15% and the “Population Tubulin-Different-Phenotype (%)” value [3] was 52%. For the same compound, the “Total Cell Count” value [3] was 431, the “Population Apoptotic (%)” value [4] was 47% and the “Population Fragmented Nuclei (%)” value [4] was 4%. For the same compound, the “Population Healthy Nuclei (%)” value [4] was 82%, the “Population Hoechst High Intensity Objects (%)” value [4] was 6% and the “Population Membrane Permeable-Phenotype (%)” value [4] was 0%. For the same compound, the “Population Mitochondria Different-Phenotype (%)” value [4] was 67%, the “Population Mitotic Cells (%)” value [4] was 52% and the “Population Normal (%)” value [4] was 93%. The “Population Pyknosed Nuclei (%)” value [4] was 13%, the “Population Tubulin-Different-Phenotype (%)” value [4] was 44% and the “Total Cell Count” value [4] was 438. The “Population Apoptotic (%)” value [5] was 32%, the “Population Fragmented Nuclei (%)” value [5] was 7% and the “Population Healthy Nuclei (%)” value [5] was 78%. For the same compound, the “Population Hoechst High Intensity Objects (%)” value [5] was 5%, the “Population Membrane Permeable-Phenotype (%)” value [5] was 0% and the “Population Mitochondria Different-Phenotype (%)” value [5] was 27%. The “Population Mitotic Cells (%)” value [5] was 67%, the “Population Normal (%)” value [5] was 94% and the “Population Pyknosed Nuclei (%)” value [5] was 14%. The “Population Tubulin-Different-Phenotype (%)” value [5] was 15%, the “Total Cell Count” value [5] was 483 and the “Population Apoptotic (%)” value [6] was 48%. The “Population Healthy Nuclei (%)” value [6] was 82%, the “Population Hoechst High Intensity Objects (%)” value [6] was 3% and the “Population Mitochondria Different-Phenotype (%)” value [6] was 26%. For the same compound, the “Population Mitotic Cells (%)” value [6] was 51%, the “Population Normal (%)” value [6] was 96% and the “Population Pyknosed Nuclei (%)” value [6] was 9%. The “Population Tubulin-Different-Phenotype (%)” value [6] was 10%, the “Total Cell Count” value [6] was 507 and the “Population Apoptotic (%)” value [7] was 34%. For the same compound, the “Population Fragmented Nuclei (%)” value [7] was 7%, the “Population Healthy Nuclei (%)” value [7] was 80% and the “Population Hoechst High Intensity Objects (%)” value [7] was 7%. For the same compound, the “Population Membrane Permeable-Phenotype (%)” value [7] was 0%, the “Population Mitochondria Different-Phenotype (%)” value [7] was 39% and the “Population Mitotic Cells (%)” value [7] was 65%. For the same compound, the “Population Normal (%)” value [7] was 92%, the “Population Pyknosed Nuclei (%)” value [7] was 12% and the “Population Tubulin-Different-Phenotype (%)” value [7] was 43%. For the same compound, the “Total Cell Count” value [7] was 549, the “Population Apoptotic (%)” value [8] was 42% and the “Population Healthy Nuclei (%)” value [8] was 79%. For the same compound, the “Population Hoechst High Intensity Objects (%)” value [8] was 6%, the “Population Mitochondria Different-Phenotype (%)” value [8] was 50% and the “Population Mitotic Cells (%)” value [8] was 57%. The “Population Normal (%)” value [8] was 93%, the “Population Tubulin-Different-Phenotype (%)” value [8] was 38% and the “Total Cell Count” value [8] was 526. The “Population Apoptotic (%)” value [9] was 30%, the “Population Fragmented Nuclei (%)” value [9] was 12% and the “Population Healthy Nuclei (%)” value [9] was 77%. For the same compound, the “Population Hoechst High Intensity Objects (%)” value [9] was 1%, the “Population Membrane Permeable-Phenotype (%)” value [9] was 1% and the “Population Mitochondria Different-Phenotype (%)” value [9] was 16%. The “Population Mitotic Cells (%)” value [9] was 69%, the “Population Normal (%)” value [9] was 98% and the “Population Pyknosed Nuclei (%)” value [9] was 9%. The “Population Tubulin-Different-Phenotype (%)” value [9] was 11%, the “Total Cell Count” value [9] was 812 and the “Population Apoptotic (%)” value [10] was 26%. For the same compound, the “Population Fragmented Nuclei (%)” value [10] was 9%, the “Population Healthy Nuclei (%)” value [10] was 83% and the “Population Hoechst High Intensity Objects (%)” value [10] was 3%. The “Population Mitochondria Different-Phenotype (%)” value [10] was 17%, the “Population Mitotic Cells (%)” value [10] was 73% and the “Population Normal (%)” value [10] was 96%. The “Population Pyknosed Nuclei (%)” value [10] was 7%, the “Population Tubulin-Different-Phenotype (%)” value [10] was 9% and the “Total Cell Count” value [10] was 753. The “Population Apoptotic (%)” value [11] was 32%, the “Population Fragmented Nuclei (%)” value [11] was 12% and the “Population Healthy Nuclei (%)” value [11] was 76%. For the same compound, the “Population Hoechst High Intensity Objects (%)” value [11] was 4%, the “Population Membrane Permeable-Phenotype (%)” value [11] was 1% and the “Population Mitochondria Different-Phenotype (%)” value [11] was 29%. The “Population Mitotic Cells (%)” value [11] was 67%, the “Population Normal (%)” value [11] was 95% and the “Population Pyknosed Nuclei (%)” value [11] was 11%. For the same compound, the “Population Tubulin-Different-Phenotype (%)” value [11] was 29%, the “Total Cell Count” value [11] was 729 and the “Population Apoptotic (%)” value [12] was 33%. The “Population Fragmented Nuclei (%)” value [12] was 15%, the “Population Healthy Nuclei (%)” value [12] was 75% and the “Population Hoechst High Intensity Objects (%)” value [12] was 8%. The “Population Mitochondria Different-Phenotype (%)” value [12] was 37%, the “Population Mitotic Cells (%)” value [12] was 66% and the “Population Normal (%)” value [12] was 91%. The “Population Pyknosed Nuclei (%)” value [12] was 9%, the “Population Tubulin-Different-Phenotype (%)” value [12] was 34% and the “Total Cell Count” value [12] was 632.
